T cruzi inh = T. cruzi replication inhibition; 300,000 compounds, 1.4% hits; T. cruzi beta-gal in NIH3T3, luminescence, 90 h; inhibition, % (test concentration not listed);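 active means mean inhibition across valid replicates above about 55%, limit read from the data; inconclusive means mean below that limit but half or more replicates reach it; inactive means mean below it, under half of replicates reach it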;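 further: signal also drops with host cell toxicity which is not excluded here; 0% = plate median of DMSO wells and 100% = zero luminescence signal; higher percent means less beta-gal luminescence so fewer parasites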
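System – NIH/3T3 host cells with β-galactosidase reporter T. cruzi · Doses – single 50 nL compound addition per well in DMSO · Reagent – 5000 T. cruzi trypomastigotes/well · Medium – Low-serum DMEM with 2% FBS · Timing – ≥90 h infection period, 3 h prior cell attachment · Evaluation – parasite load inhibition, % · Technique – GalScreen luminescence, 60 min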
CSC inhib = blocks cancer stem cells | cancer stem cell-like cells viability, luminescence | inhibition, % at 7.5 µM | 300,000 compounds, 1.1% hits; in the data active means inhibition above about 75%; inconclusive means no clear call, values can overlap the other calls; tested in HMLE shEcad cells
aSyn 5UTR inh = MLPCN primary screen, SNCA 5' untranslated region. alpha-synuclein 5'UTR reporter, inhibitor activity. inhibition, % (tested at 7.5 µM). 300,000 compounds, 0.82% hits. AID 1813; in the data active means inhibition above about 60%; inconclusive means no clear call, values can overlap the other calls;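 further: H4 neuroglioblastoma cells stably carrying SNCA 5'UTR luciferase fusion; 0% = DMSO wells and 100% = positive control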
Mdm2 MdmX PPI = disrupts the human Mdm2-MdmX interaction; O15151+Q00987; SaOS-2 split-luciferase Mdm2/MdmX complementation, luminescence; inhibition, % at 8 µM; 330,000 compounds, 3% hits;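 active means inhibition of at least 50% at 8 µM in the primary screen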
SKKanGAS inh = inhibitors of SKKanGAS S. pyogenes growth in kanamycin (SK-promoter or general growth effect); BacTiter-Glo, 6 h; inhibition, % at 7.5 µM; 300,000 compounds, 1.3% hits;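 active means mean replicate score, as percent of positive control median, at least 50; inconclusive means mean below 50 but one replicate at or above 50; inactive means mean and every replicate below 50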;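 further: strain carries kanamycin resistance gene driven by streptokinase promoter and grows in 40 µg/ml kanamycin; loss of luminescence reflects streptokinase promoter inhibition or plain growth inhibition; 0% = median of DMSO wells and 100% = positive control at its reference dose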
Mdm2-MdmX conf = human Mdm2/MdmX binding inhibition, confirmed; 10,000 compounds, 55% hits; AID 489028; luminescent assay; inhibition, % at 8 µM; shares compounds with Mdm2 MdmX PPI; in the data active means inhibition above about 40%
Full FLuc ctr = inhibits full-length luciferase, flagging false Mdm2/MdmX hits. shares compounds with Mdm2 MdmX PPI. inhibition, % at 8 µM. SaOS-2 full-length luciferase counterscreen, luminescence. 6,200 compounds, 77% hits. AID 504607;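 active means mean inhibition at 8 µM reaching about 37%, which flags the compound as non-specific, limit read from the data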;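 further: p53-null SaOS-2 cells with luciferase driven by a doxycycline-inducible promoter; compound on cells about two nights before reading with doxycycline added after day one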
* = called active by the depositor; u = inconclusive; x = no result shown. Rows were chosen to be rich in hits. Some 5.4% of all compounds tested hit in one or more screens of this group.

SMILES	T cruzi inh	CSC inhib	aSyn 5UTR inh	Mdm2 MdmX PPI	SKKanGAS inh	Mdm2-MdmX conf	Full FLuc ctr
CCOc1c(Cl)cc(/C=C/C(=O)N(CC)CC(=O)NCc2cccs2)cc1OC	4	-14	25	21	-2	x	x
CN(C)c1ccc(C(=O)OCC#CCSc2nnc(-c3cccc4ccccc34)o2)cc1	x	x	x	23	x	x	x
Cc1cccc(-n2ncc3c(NCc4ccccc4)ncnc32)c1	-28	57	-140	-1	17	x	x
COc1ccc(-c2csc(NC(=S)NC(=O)c3cc4ccccc4o3)n2)cc1Br	28	14	-1	-4	4	x	x
Cc1cccc(C(=O)Nc2cc(S(=O)(=O)N3CCOCC3)ccc2N2CCCCC2)c1	x	x	x	15	x	x	x
Cc1cccc(C(=O)CC(=O)c2cc(Cl)ccc2O)c1	31	32	64*	62*	94*	58*	39*
Cc1ccc(NC(=O)c2ccc([N+](=O)[O-])o2)cc1C	u	-14	-51	9	-3	x	x
Cc1ccccc1N1CCN(S(=O)(=O)Cc2ccccc2)CC1	16	3	-26	29	1	x	x
C/C(=N\NC(=O)c1c(C)nc2ccccn12)c1ccc(O)cc1O	51	4	84*	74*	1	78*	34
Nc1nonc1-c1nc2ccccc2n1CC(=O)O	-4	-4	-31	6	3	x	x
COc1cc(NS(=O)(=O)c2ccc(Br)s2)cc(OC)c1	0	3	14	9	1	x	x
CC(C)c1ccc(OCC(=O)NCc2ccccc2)cc1	5	1	6	3	3	x	x
COc1ccc(CCn2c(C)cc(C(=O)CSc3nnnn3-c3ccccc3)c2C)cc1OC	21	-6	28	59*	-12	7	x
CC[C@@]1(C(=O)OC)N[C@H](CN(C)S(=O)(=O)c2ccc(-c3ccccc3)cc2)[C@@H]2C(=O)N(Cc3ccccc3)C(=O)[C@@H]21	x	x	x	91*	x	87*	46*
CC1CCC2(CC1)OCC1(CCC3(COC4(CCC(C)CC4)OC3)C1=O)CO2 (stereo not given)	-20	-4	-3	-7	-9	x	x
O=C(NCc1ccco1)/C(=C/c1cccc(C(F)(F)F)c1)c1nc2ccccc2[nH]1	15	x	-84	83*	19	84*	38*
C#CCOc1ccc(/C=C2\SC(=S)N(Cc3cccnc3)C2=O)cc1	29	79*	-82	60*	6	71*	55*
Cc1ccc2cc3c(N)c(C(=O)N4CC(=O)Nc5ccccc54)sc3nc2c1	-17	-7	82*	64*	-1	57*	83*
Cc1cc(C(=O)COc2cc(F)ccc2[N+](=O)[O-])c(C)n1CC1CCCO1 (stereo not given)	x	-19	x	9	x	x	x
Cc1ccccc1N1C(=O)N(c2cccc(C(F)(F)F)c2)C2CS(=O)(=O)CC21 (stereo not given)	6	-11	12	-3	3	x	x
CC1CCN(S(=O)(=O)c2ccc(NC(=O)CN3CCCCCC3)cc2)CC1	-17	43	6	24	-2	x	x
Cc1nc([N+](=O)[O-])c(Sc2nc3ccccc3n2C)n1Cc1ccccc1	13	12	4	51*	20	27	x
NNc1nc(-c2ccccc2Cl)nc2ccccc12	-3	-4	23	14	0	x	x
COc1ccc(-n2ccnc2SCC(=O)NC2CCCC2)cc1	x	-23	x	-28	x	x	x
CCn1c(=O)c(C(=O)NNC(=O)c2ccccc2)c(O)c2ccccc21	6	0	-17	50	53*	43*	54*
SMILES	T cruzi inh	CSC inhib	aSyn 5UTR inh	Mdm2 MdmX PPI	SKKanGAS inh	Mdm2-MdmX conf	Full FLuc ctr
CCCN(CCC)CCCNC(=O)c1cc2c(=O)n(CC)c3ccccc3c2s1	10	5	-300	71*	7	58*	59*
CC(=O)Nc1cccc(-c2cnc(N)c(C(=O)c3cccnc3)n2)c1	x	x	x	90*	x	93*	54*
COc1cc(-c2noc(C)c2/C=C/c2ccc(N)cc2)cc(OC)c1OC	33	-15	104*	84*	7	86*	108*
Cc1cc(O)cc(O)c1C=NCc1ccco1	-19	-6	-3	-8	-3	x	x
CC1=C(C(=O)O)N2C(=O)C(NC(=O)c3ccccc3Cl)C2SC1 (stereo not given)	5	0	-12	6	7	x	x
Cn1c(N)c(C(=O)COC(=O)c2cc(S(=O)(=O)N3CCOCC3)ccc2F)c(=O)n(C)c1=O	x	28	x	82*	x	28	x

Compound activity as filed in PubChem.
